From ChEMBL document CHEMBL4321880 (J Med Chem, 2020) come the findings set out here.

For one data set, the target named is CYP3A5 (Homo sapiens, UniProt P20815). Nature of the data set: Inhibition of human recombinant CYP3A5 expressed in supersomes assessed as decrease in formation of D-luciferin using luciferin-IPA as substrate incubated for 10 mins in presence of NADPH by P450-Glo luminescence assay. Particulars: probe luciferin-IPA; call rule not given here.
In a further data set the target is T1, Cytochrome P450 1A2 (Homo sapiens, UniProt P05177).
T1 sequence (P05177 whole entry): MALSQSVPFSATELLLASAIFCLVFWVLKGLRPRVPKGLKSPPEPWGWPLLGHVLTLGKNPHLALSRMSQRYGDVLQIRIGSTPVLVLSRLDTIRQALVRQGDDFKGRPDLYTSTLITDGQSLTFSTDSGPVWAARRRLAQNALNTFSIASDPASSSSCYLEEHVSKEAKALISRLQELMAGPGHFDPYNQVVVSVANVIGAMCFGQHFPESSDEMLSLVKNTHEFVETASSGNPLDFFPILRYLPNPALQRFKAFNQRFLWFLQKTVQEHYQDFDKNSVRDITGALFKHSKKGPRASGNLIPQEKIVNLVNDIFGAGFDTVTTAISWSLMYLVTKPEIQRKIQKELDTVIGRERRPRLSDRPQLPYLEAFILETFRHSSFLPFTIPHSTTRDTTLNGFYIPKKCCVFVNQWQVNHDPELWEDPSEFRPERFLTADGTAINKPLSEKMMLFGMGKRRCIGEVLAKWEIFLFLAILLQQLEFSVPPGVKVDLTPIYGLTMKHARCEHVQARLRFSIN
The experiment in a line: Inhibition of CYP1A2 in human liver microsomes assessed as formation of hydroxytacrine at 1.85 uM using tacrine as substrate incubated for 10 mins in presence of NADPH by LC-MS/MS analysis. The data set is classed as ADME. The procedure, abridged:
(§1)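 Pooled human liver microsomes with 2 mM NADPH in 100 mM KPO4 pH 7.4, 5 mM MgCl2, 37 °C, technical triplicate, final DMSO 0.2%. Probe (substrate, level, protein, time): 1A2 tacrine 5 μM, 0.2 mg/mL, 10 min; 2B6 bupropion 100 μM, 0.25 mg/mL, 10 min; 2C8 amodiaquine 5 μM, 0.25 mg/mL, 10 min; 2C9 tolbutamide 100 μM, 0.5 mg/mL, 15 min; 2C19 mephenytoin 100 μM, 0.25 mg/mL, 60 min; 2D6 dextromethorphan 5 μM, 0.5 mg/mL, 10 min; 3A4 midazolam 2.5 μM or testosterone 50 μM, 0.25 mg/mL, 10 min. Methanol quench, metabolites measured by LC-MS/MS.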

In another data set the target is T2, Cytochrome P450 2B6 (Homo sapiens, UniProt P20813).
T2 sequence (P20813 whole entry): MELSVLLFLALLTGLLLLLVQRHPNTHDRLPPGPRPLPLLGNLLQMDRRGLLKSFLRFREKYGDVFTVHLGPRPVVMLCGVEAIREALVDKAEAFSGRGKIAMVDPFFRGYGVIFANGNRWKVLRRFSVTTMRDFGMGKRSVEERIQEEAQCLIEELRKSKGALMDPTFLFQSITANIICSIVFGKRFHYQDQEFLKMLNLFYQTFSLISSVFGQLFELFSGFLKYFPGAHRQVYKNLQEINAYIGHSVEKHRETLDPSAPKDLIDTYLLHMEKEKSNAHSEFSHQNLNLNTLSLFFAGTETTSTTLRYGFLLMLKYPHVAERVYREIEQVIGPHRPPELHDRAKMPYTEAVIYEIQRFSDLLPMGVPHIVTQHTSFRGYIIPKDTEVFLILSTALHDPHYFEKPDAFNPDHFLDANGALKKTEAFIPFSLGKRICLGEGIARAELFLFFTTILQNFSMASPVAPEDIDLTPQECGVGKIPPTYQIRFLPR
Nature of the data set: Inhibition of CYP2B6 in human liver microsomes assessed as formation of hydroxybupropion at 1.85 uM using bupropion as substrate incubated for 10 mins in presence of NADPH by LC-MS/MS analysis. The data set is classed as ADME. In outline:
as §1

The target in the next data set is Cytochrome P450 2C9 (Homo sapiens, UniProt P11712). The experiment in a line: Inhibition of CYP2C9 in human liver microsomes assessed as formation of alpha-hydroxytolbutamide at 1.85 uM using tolbutamide as substrate incubated for 15 mins in presence of NADPH by LC-MS/MS analysis. The data set is classed as ADME. Particulars: 0.25 h. In outline: as §1
Sequence of Cytochrome P450 2C9 (P11712 whole entry): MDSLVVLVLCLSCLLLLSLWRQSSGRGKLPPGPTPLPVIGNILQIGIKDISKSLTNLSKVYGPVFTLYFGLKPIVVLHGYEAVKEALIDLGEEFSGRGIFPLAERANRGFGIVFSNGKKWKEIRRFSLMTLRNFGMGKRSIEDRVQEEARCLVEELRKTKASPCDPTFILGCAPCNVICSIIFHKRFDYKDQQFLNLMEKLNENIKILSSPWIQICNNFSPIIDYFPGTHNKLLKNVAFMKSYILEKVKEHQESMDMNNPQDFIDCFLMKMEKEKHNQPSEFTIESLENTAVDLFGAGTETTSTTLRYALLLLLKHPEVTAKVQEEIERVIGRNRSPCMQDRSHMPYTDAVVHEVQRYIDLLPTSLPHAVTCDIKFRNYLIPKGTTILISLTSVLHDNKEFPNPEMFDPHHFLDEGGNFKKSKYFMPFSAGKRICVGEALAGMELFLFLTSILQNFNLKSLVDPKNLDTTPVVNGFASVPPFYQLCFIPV
The target in data set [1] is T3, Cytochrome P450 3A4 (Homo sapiens, UniProt P08684). Nature of the data set: Inhibition of CYP3A4 in human liver microsomes assessed as formation of 6-beta-hydroxytestosterone at 1.85 uM using testosterone as substrate incubated for 10 mins in presence of NADPH by LC-MS/MS analysis. Format: ADME. In outline:
as §1

The test system of data set [2] is ASPC1. The experiment in a line: Cytotoxicity against CRISPR/Cas9-mediated CYP3A5 knock-out and lentiviral pLVX-TRE3G-ZsGreen1-CYP3A4 transduced human AsPC1 cells overexpressing CYP3A4 assessed as cell growth. The data set is classed as ADME, cell-based. In outline:
(§2)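 Cells seeded at 10,000/well. Dox-inducible lines were induced with 100 ng/mL doxycycline, then treated 24 h later with compound at 16 two-fold dilutions (0.0003–10 μM) plus 5 μM midazolam, in 0.66% DMSO final, for 24 h. Phase-contrast confluence imaging followed. Values were normalized to six 0.66% DMSO replicates and fitted with a three-parameter log(inhibitor) vs response curve.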

Data set [3] deals with ASPC1. The experiment in a line: Cytotoxicity against CRISPR/Cas9-mediated CYP3A5 knock-out human AsPC1 cells assessed as cell growth. Format: ADME, cell-based. The procedure, abridged: as §2
For data set [4], the system named is ASPC1. The experiment in a line: Cytotoxicity against CRISPR/Cas9-mediated CYP3A5 knock-out and doxycycline-induced CYP3A4 overexpressing human AsPC1 cells assessed as cell growth. Format: ADME, cell-based. The procedure, abridged: as §2
Data set [5] has as its system ASPC1. The experiment in a line: Cytotoxicity against CRISPR/Cas9-mediated CYP3A5 knock-out and doxycycline-induced CYP3A5 overexpressing human AsPC1 cells assessed as cell growth. Format: ADME, cell-based. In outline: as §2
Data set [6] concerns the target T3, Cytochrome P450 3A4. Nature of the data set: Binding affinity to His-tagged CYP3A4 (unknown origin) expressed in Escherichia coli DH5alpha assessed as type 1 spectral shift to substrate-bound form by UV-vis spectrophotometric titration analysis. Format: ADME. In outline:
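Recombinant His-tagged enzyme expressed in E. coli with groESL chaperones, purified by Ni-NTA, CM-sepharose and S-200 gel filtration (Rz ≥1.3). Ligand added stepwise until heme absorbance stopped changing. Difference spectra taken against the ligand-free spectrum. Peak-minus-trough ΔAbs (388–418 nm) plotted against ligand concentration and fitted with equation 2 for Kd.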

Data set [7] deals with T3, Cytochrome P450 3A4. Nature of the data set: Binding affinity to His-tagged CYP3A4 (unknown origin) expressed in Escherichia coli DH5alpha assessed as retention of axial water ligand with ligand free LS with no new HS formation by EPR spectroscopy. Particulars: buffer. The data set is classed as ADME. The procedure, abridged: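 Continuous-wave X-band EPR of the purified recombinant ligand-free enzyme and of its ligand complex. Ferric heme spin state (LS vs HS) assigned from g-values.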

Data set [8] has as its target T3, Cytochrome P450 3A4. The experiment in a line: Inhibition of CYP3A4 in human liver microsomes assessed as formation of 1-hydroxymidazolam at 1.85 uM using midazolam as substrate incubated for 10 mins in presence of NADPH by LC-MS/MS analysis.

T3 sequence (P08684 whole entry): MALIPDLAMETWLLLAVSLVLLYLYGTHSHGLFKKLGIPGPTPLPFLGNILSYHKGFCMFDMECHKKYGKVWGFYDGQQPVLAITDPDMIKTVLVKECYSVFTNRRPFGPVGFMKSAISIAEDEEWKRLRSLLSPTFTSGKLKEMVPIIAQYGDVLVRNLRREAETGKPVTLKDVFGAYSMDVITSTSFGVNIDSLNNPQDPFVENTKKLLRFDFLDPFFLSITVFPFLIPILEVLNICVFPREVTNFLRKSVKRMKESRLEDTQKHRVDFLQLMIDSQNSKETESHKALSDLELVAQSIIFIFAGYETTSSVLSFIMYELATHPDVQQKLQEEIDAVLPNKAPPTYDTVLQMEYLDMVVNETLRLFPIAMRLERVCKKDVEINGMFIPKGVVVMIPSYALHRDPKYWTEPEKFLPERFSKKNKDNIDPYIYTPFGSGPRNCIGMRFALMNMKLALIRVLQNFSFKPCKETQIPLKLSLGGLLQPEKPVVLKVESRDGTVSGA
Sequence of CYP3A5 (P20815 whole entry): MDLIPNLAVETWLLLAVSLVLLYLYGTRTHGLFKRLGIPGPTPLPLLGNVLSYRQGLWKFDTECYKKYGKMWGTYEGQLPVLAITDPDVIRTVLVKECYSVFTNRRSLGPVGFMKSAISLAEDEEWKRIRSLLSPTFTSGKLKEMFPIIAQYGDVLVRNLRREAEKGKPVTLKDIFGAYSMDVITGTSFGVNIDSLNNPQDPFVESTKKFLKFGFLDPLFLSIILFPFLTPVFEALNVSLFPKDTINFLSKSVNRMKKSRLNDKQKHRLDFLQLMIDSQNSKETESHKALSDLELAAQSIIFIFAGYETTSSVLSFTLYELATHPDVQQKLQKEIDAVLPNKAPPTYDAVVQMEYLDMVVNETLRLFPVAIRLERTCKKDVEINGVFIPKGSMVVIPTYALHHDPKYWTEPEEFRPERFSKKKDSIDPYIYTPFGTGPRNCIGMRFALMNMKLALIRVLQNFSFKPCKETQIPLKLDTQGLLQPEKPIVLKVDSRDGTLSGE

Turning to `CCC(=O)O[C@]1(C(=O)CCl)[C@@H](C)C[C@H]2[C@@H]3CCC4=CC(=O)C=C[C@]4(C)[C@@]3(F)[C@@H](O)C[C@@]21C` [CLOBETASOL PROPIONATE], the IC90 at 10 min on CYP3A5 was 1800 nM. Besides, the “inhibition (INH)” value at Cytochrome P450 1A2, on Cytochrome P450 2B6, on Cytochrome P450 2C9, on Cytochrome P450 3A4 [1] and at Cytochrome P450 3A4 [8] was “Not Active” throughout. Besides, the Activity entry in the data set on ASPC1 [2] is on record as “Non-Toxic”; in the data set on ASPC1 [3], “Non-Toxic”; with ASPC1 [4] it was “Non-Toxic”; in the data set with ASPC1 [5], “Non-Toxic”; on Cytochrome P450 3A4 [6], “Active”; on Cytochrome P450 3A4 [7] it was “Not Active”.
